Experimental data: ChEMBL document CHEMBL1153007, “Mono and bis-6-arylbenzimidazo[1,2-c]quinazolines: a new class of antimicrobial agents” (2009)
Converted amounts (≈) assume the structure as drawn.

Legend:
[1] = tested on: Klebsiella pneumoniae; experiment: Antibacterial activity against Klebsiella pneumoniae after 24 hrs by liquid dilution method; type: functional
Outline: (§1)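 Liquid dilution in tubes: 1 ml compound solution (stocks 2.5, 5, 10, 15, 20, 25, 30, 35, 40, 45, 50 µg/ml, prepared in appropriate solvent) plus 0.2 ml bacterial inoculum and 3.8 ml sterile water; incubated 24 h, checked for turbidity. MIC taken as lowest concentration with no growth. Ampicillin as reference.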

[2] = tested on: Staphylococcus aureus; experiment: Antibacterial activity against Staphylococcus aureus after 24 hrs by liquid dilution method; type: functional; outline: as §1
[3] = tested on: Streptococcus pyogenes; experiment: Antibacterial activity against Streptococcus pyogenes at 1000 ug/ml after 24 hrs by agar diffusion method; type: functional; details: read-out: IZ
Outline: (§2)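 Cup-plate agar diffusion on nutrient agar. Cultures grown overnight in NA broth at 37 °C and swabbed onto plates. Test solution at 1000 μg/ml added to 6 mm bores. Plates incubated at 37 °C for 24 h; zone of inhibition measured. Ampicillin plate as standard; one-way ANOVA at p ≤ 0.05.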

[4] = tested on: Staphylococcus aureus; experiment: Antibacterial activity against Staphylococcus aureus at 1000 ug/ml after 24 hrs by agar diffusion method; type: functional; details: read-out: IZ; outline: as §2
[5] = tested on: Salmonella enterica subsp. enterica; experiment: Antibacterial activity against Salmonella Typhimurium at 1000 ug/ml after 24 hrs by agar diffusion method; type: functional, Salmonella enterica subsp. enterica serovar Typhimurium; details: read-out: IZ; outline: as §2
[6] = tested on: Bacillus subtilis; experiment: Antibacterial activity against Bacillus subtilis at 1000 ug/ml after 24 hrs by agar diffusion method; type: functional; details: read-out: IZ; outline: as §2
[7] = tested on: Klebsiella pneumoniae; experiment: Antibacterial activity against Klebsiella pneumoniae at 1000 ug/ml after 24 hrs by agar diffusion method; type: functional; details: read-out: IZ; outline: as §2
[8] = tested on: Salmonella enterica subsp. enterica; experiment: Antibacterial activity against Salmonella Typhimurium after 24 hrs by liquid dilution method; type: functional, Salmonella enterica subsp. enterica serovar Typhimurium; outline: as §1
[9] = tested on: Streptococcus pyogenes; experiment: Antibacterial activity against Streptococcus pyogenes after 24 hrs by liquid dilution method; type: functional; outline: as §1
[10] = tested on: Escherichia coli; experiment: Antibacterial activity against Escherichia coli at 1000 ug/ml after 24 hrs by agar diffusion method; type: functional; details: read-out: IZ; outline: as §2
[11] = tested on: Bacillus subtilis; experiment: Antibacterial activity against Bacillus subtilis after 24 hrs by liquid dilution method; type: functional; outline: as §1
[12] = tested on: Escherichia coli; experiment: Antibacterial activity against Escherichia coli after 24 hrs by liquid dilution method; type: functional; outline: as §1
[13] = tested on: Aspergillus niger; experiment: Antifungal activity against Aspergillus niger at 1000 ug/ml after 72 hrs by agar diffusion method; type: functional; details: read-out: IZ
Outline: (§3)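 Strains grown and maintained on Sabouraud glucose agar. Test solution at 1000 µg/ml placed in bores cut in the agar. Plates incubated at 26 °C for 72 h, then the zone of inhibition around each bore was measured. Ketoconazole plates as standard; one-way ANOVA at p ≤ 0.05.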

[14] = tested on: Trichoderma viride; experiment: Antifungal activity against Trichoderma viride at 1000 ug/ml after 72 hrs by agar diffusion method; type: functional; details: read-out: IZ; outline: as §3
[15] = tested on: Candida albicans; experiment: Antifungal activity against Candida albicans at 1000 ug/ml after 72 hrs by agar diffusion method; type: functional; details: read-out: IZ; outline: as §3
[16] = tested on: Trichoderma viride; experiment: Antifungal activity against Trichoderma viride after 24 hrs by liquid dilution method
[17] = tested on: Aspergillus niger; experiment: Antifungal activity against Aspergillus niger after 72 hrs by liquid dilution method; type: functional
Outline: (§4)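 Liquid dilution in tubes: 1 ml compound solution (stocks 2.5–50 µg/ml, prepared in appropriate solvent) plus 0.2 ml fungal inoculum and 3.8 ml sterile water; checked for turbidity. MIC taken as lowest concentration with no visible growth. Ketoconazole as reference.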

[18] = tested on: Candida albicans; experiment: Antifungal activity against Candida albicans after 72 hrs by liquid dilution method; type: functional; outline: as §4
[19] = tested on: Aspergillus niger; experiment: Antifungal activity against Aspergillus niger after 24 hrs by liquid dilution method
[20] = tested on: Trichoderma viride; experiment: Antifungal activity against Trichoderma viride after 72 hrs by liquid dilution method; type: functional; outline: as §4

MIC [1] [µg/mL] | MIC [2] [µg/mL] | MIC [8] [µg/mL] | MIC [9] [µg/mL] | MIC [11] [µg/mL] | MIC [12] [µg/mL] | MIC [16] [µg/mL] | MIC [18] [µg/mL] | MIC [19] [µg/mL] | MIC [20] [µg/mL] | SMILES | zone of inhibition at 1000 µg/mL [3] [mm] | zone of inhibition at 1000 µg/mL [4] [mm] | zone of inhibition at 1000 µg/mL [5] [mm] | zone of inhibition at 1000 µg/mL [6] [mm] | zone of inhibition at 1000 µg/mL [7] [mm] | zone of inhibition at 1000 µg/mL [10] [mm] | zone of inhibition at 1000 µg/mL [13] [mm] | zone of inhibition at 1000 µg/mL [14] [mm] | zone of inhibition at 1000 µg/mL [15] [mm] | MIC [17] [µg/mL]
– | – | – | – | – | – | – | – | – | – | c1coc(-c2nc3ccccc3c3nc4ccccc4n23)c1 | 18 | 25 | 15 | 21 | 12 | 20 | 13 | 6 | 11 | –
– | – | – | – | – | – | – | – | – | – | c1ccc(-c2nc3ccccc3c3nc4ccccc4n23)c(-c2nc3ccccc3c3nc4ccccc4n23)c1 | 15 | 18 | 12 | 14 | 15 | 20 | 16 | 13 | 13 | –
20 (≈ 67.5 µM) | 10 (≈ 33.7 µM) | 20 (≈ 67.5 µM) | 15 (≈ 50.6 µM) | 20 (≈ 67.5 µM) | 15 (≈ 50.6 µM) | – | 15 (≈ 50.6 µM) | 10 (≈ 33.7 µM) | 15 (≈ 50.6 µM) | c1ccc(-c2nc3ccccc3c3nc4ccccc4n23)nc1 | 49 | 50 | 38 | 42 | 35 | 51 | 49 | 45 | 48 | –
– | – | – | – | – | – | – | – | – | – | c1c[nH]c(-c2nc3ccccc3c3nc4ccccc4n23)c1 | 13 | 22 | 14 | 18 | 12 | 18 | 11 | 9 | 9 | –
15 (≈ 49.8 µM) | 5 (≈ 16.6 µM) | 15 (≈ 49.8 µM) | 10 (≈ 33.2 µM) | 15 (≈ 49.8 µM) | 10 (≈ 33.2 µM) | – | 15 (≈ 49.8 µM) | 5 (≈ 16.6 µM) | 10 (≈ 33.2 µM) | c1csc(-c2nc3ccccc3c3nc4ccccc4n23)c1 | 50 | 51 | 40 | 45 | 36 | 50 | 51 | 46 | 48 | –
5 (≈ 9.64 µM) | 2.5 (≈ 4.82 µM) | 5 (≈ 9.64 µM) | 5 (≈ 9.64 µM) | 10 (≈ 19.3 µM) | 2.5 (≈ 4.82 µM) | 5 (≈ 9.64 µM) | 2.5 (≈ 4.82 µM) | 2.5 (≈ 4.82 µM) | – | c1ccc2c(c1)nc(-c1ccc(-c3nc4ccccc4c4nc5ccccc5n34)s1)n1c3ccccc3nc21 | 52 | 55 | 46 | 50 | 50 | 51 | 55 | 48 | 51 | –
5 (≈ 9.74 µM) | 2.5 (≈ 4.87 µM) | 5 (≈ 9.74 µM) | 10 (≈ 19.5 µM) | 15 (≈ 29.2 µM) | 5 (≈ 9.74 µM) | 10 (≈ 19.5 µM) | 5 (≈ 9.74 µM) | 2.5 (≈ 4.87 µM) | – | c1cc(-c2nc3ccccc3c3nc4ccccc4n23)nc(-c2nc3ccccc3c3nc4ccccc4n23)c1 | 50 | 52 | 46 | 45 | 49 | 50 | 50 | 45 | 50 | –
– | – | – | – | – | – | – | – | – | – | c1cc(-c2nc3ccccc3c3nc4ccccc4n23)cc(-c2nc3ccccc3c3nc4ccccc4n23)c1 | 15 | 21 | 15 | 18 | 18 | 19 | 18 | 12 | 15 | –
– | – | – | – | – | – | – | – | – | – | c1ccc2c(c1)nc(-c1ccc(-c3nc4ccccc4c4nc5ccccc5n34)cc1)n1c3ccccc3nc21 | 18 | 25 | 14 | 19 | 18 | 21 | 21 | 13 | 16 | –
– | – | – | – | – | – | – | – | – | – | c1ccc(-c2nc3ccccc3c3nc4ccccc4n23)cc1 | 13 | 18 | 12 | 14 | 16 | 18 | 10 | 9 | 10 | –

SMILES | MIC [1] [µg/mL] | MIC [2] [µg/mL] | MIC [8] [µg/mL] | MIC [9] [µg/mL] | MIC [11] [µg/mL] | MIC [12] [µg/mL] | MIC [16] [µg/mL] | MIC [18] [µg/mL] | MIC [19] [µg/mL] | MIC [20] [µg/mL] | zone of inhibition at 1000 µg/mL [3] [mm] | zone of inhibition at 1000 µg/mL [4] [mm] | zone of inhibition at 1000 µg/mL [5] [mm] | zone of inhibition at 1000 µg/mL [6] [mm] | zone of inhibition at 1000 µg/mL [7] [mm] | zone of inhibition at 1000 µg/mL [10] [mm] | zone of inhibition at 1000 µg/mL [13] [mm] | zone of inhibition at 1000 µg/mL [14] [mm] | zone of inhibition at 1000 µg/mL [15] [mm] | MIC [17] [µg/mL]
CC1(C)S[C@@H]2[C@H](NC(=O)[C@H](N)c3ccccc3)C(=O)N2[C@H]1C(=O)O [AMPICILLIN] | 10 (≈ 28.6 µM) | 10 (≈ 28.6 µM) | 10 (≈ 28.6 µM) | 25 (≈ 71.5 µM) | 20 (≈ 57.2 µM) | 15 (≈ 42.9 µM) | – | – | – | – | 35 | 48 | 45 | 39 | 45 | 40 | – | – | – | –
CC(=O)N1CCN(c2ccc(OCC3COC(Cn4ccnc4)(c4ccc(Cl)cc4Cl)O3)cc2)CC1 (centres undefined) [KETOCONAZOLE] | – | – | – | – | – | – | 20 (≈ 37.6 µM) | 25 (≈ 47 µM) | – | – | – | – | – | – | – | – | 45 | 41 | 40 | 15 (≈ 28.2 µM)
